An excerpt weighted towards active compounds, which were near 3.7% of everything screened.
KCNQ1 pot: potentiators or activators of human KCNQ1 potassium channel | CHO-K1 KCNQ1, thallium flux FluxOR fluorescence; hits give high values | B-score at 10 µM | 310,000 compounds, 0.35% hits;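 active = fluorescence ratio B-score, a plate-corrected score, at least three library SD, with initial intensity B-score within 5 SD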
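System: CHO-K1 cells stably expressing KCNQ1 / Medium: assay buffer for compound exposure, DMSO matched across wells / Reagent: thallium- and potassium-containing depolarizing buffer / Compound: one concentration, matched DMSO / Incubation: 20 min compound pretreatment at room temperature / Measured by: kinetic FluxOR fluorescence, 10 s baseline plus 110 s post-stimulus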
KCNK3 block: human KCNK3 channel inhibition, primary screen. CHO-KCNK3 thallium flux, FluxOR fluorescence; hits give low values. O14649. B-score at 10 µM. 340,000 compounds, 0.84% hits. AID 602410;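 active = B-score under library mean minus 4 SD, starting fluorescence ratio at most library mean plus 5 SD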;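 note: more negative B-score means stronger inhibition of thallium flux through KCNK3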
KCNK9 block: blocks the human KCNK9 two-pore domain potassium channel; HEK293 KCNK9, FluxOR thallium flux fluorescence; hits give low values; B-score at 10 µM; 310,000 compounds, 1.2% hits; Q9NPC2;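 active = ratio B-score over 3 SD below the library mean, with starting fluorescence within 5 SD of its mean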;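 note: negative B-score means less thallium flux so channel inhibition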
hERG protect: compounds protecting human hERG from proarrhythmic drug block. 310,000 compounds, 0.51% hits. Q12809. activation (rescue from dofetilide block), less the hit threshold, % at 10 µM. CHO-hERG, FluxOR thallium flux, dofetilide IC70 present;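 active = activation above the mean of controls blocked by dofetilide plus 5 SD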;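 note: thallium influx through hERG after potassium depolarization seen as dye fluorescence rise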
Kir21 block: inhibitors of mouse Kir2.1 inward-rectifier potassium channel; HEK293-Kir2.1, FluxOR thallium flux fluorescence; hits give low values; B-score at 10 µM; 310,000 compounds, 0.85% hits; AID 1672;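 active = fluorescence ratio B-score at or below minus 3 SD of library scores, with starting-brightness B-score within 2 SD, cut at about -4.2 in these data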;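 note: channel flux triggered by added potassium and thallium sulfate stimulus; B-score of peak minus minimum fluorescence over baseline after thallium stimulus; more negative B-score means stronger Kir2.1 block with less thallium influx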
KCNQ1 block: blocks the human KCNQ1 potassium channel | P51787 | CHO-K1 KCNQ1, FluxOR thallium flux fluorescence; hits give high values | B-score at 10 µM | 310,000 compounds, 1.3% hits;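 active = compounds whose thallium flux B-score, printed positive for inhibition, exceeds three library SD while starting fluorescence stays within three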;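 note: channel opened by potassium depolarization with thallium stimulus after 20 min compound exposure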
KCNQ1 inh valid: reconfirmed blocker of the human KCNQ1 potassium channel | shares compounds with KCNQ1 block | KCNQ1 cell line, FluxOR thallium flux fluorescence | inhibition, % at 10 µM | 1,600 compounds, 93% hits | AID 588353;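 active = primary screen active, with duplicate mean exceeding buffer control mean plus 3 SD of buffer wells, cut at about 28% in these data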;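 note: 0% = buffer control ratio and 100% = XE991 inhibitor control ratio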
CHO Tl flux: KCNQ1 inhibitor counter-screen hit in parental CHO cells; 1,600 compounds, 21% hits; parental CHO-K1, FluxOR thallium flux fluorescence ratio; hits give low values; zero means no signal rise above baseline; fluorescence ratio (Tl flux) at 10 µM; AID 588366; shares compounds with KCNQ1 block;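 active = mean of duplicate thallium-flux fluorescence ratios in parental host cells more than 5 SD below the buffer control mean, cut at about 0.38 in these data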;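 note: ratio is peak minus minimum fluorescence divided by baseline fluorescence; actives read low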
KCNQ1 APC inh: confirmation of human KCNQ1 potassium channel inhibitors by electrophysiology. shares compounds with KCNQ1 block. KCNQ1-CHO cells, automated patch clamp current. calls only at 10 µM. 490 compounds, 20% hits. AID 624120;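 active = KCNQ1 current drop exceeding 3 SD of negative control wells, seen in both duplicate runs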;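 note: steady state current during a 2 s step from -80 to +40 mV; negative values mean current inhibition and positive values mean potentiation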
KCNQ2 spec: selectivity of KCNQ1 inhibitors: inhibition of rat KCNQ2 channel | inhibition, % at 10 µM | KCNQ2 cells, FluxOR thallium flux fluorescence | shares compounds with KCNQ1 block | 1,600 compounds, 71% hits;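 active = mean percent inhibition of the KCNQ2 thallium signal more than 5 SD above the buffer-only control wells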;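 note: KCNQ2 expressed in CHO cells; 0% = buffer control wells and 100% = XE-991 inhibitor control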
KCNQ1-KCNE1 inh: KCNQ1 inhibitor that also blocks human KCNQ1/KCNE1 channel; shares compounds with KCNQ1 block; KCNQ1/KCNE1 cells, FluxOR thallium flux fluorescence; 1,600 compounds, 77% hits; AID 652147; inhibition, % at 10 µM;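 active = mean percent inhibition of duplicate wells above the buffer-only control mean plus 3 SD of those controls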;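 note: 0% = buffer only wells and 100% = XE-991 inhibitor control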
* marks the source's active call; other numbers are inactive results.

For O=C(O)c1ccc(CSc2nc3ccccc3c(=O)n2-c2ccccc2)cc1 the results were KCNQ1 pot inactive, KCNK3 block inactive, KCNK9 block inactive, hERG protect -4.3, Kir21 block 0.57 and KCNQ1 block inactive.
C/C(=N\OCc1ccc(C#N)cc1)c1cc2ccccc2o1 was read as KCNQ1 pot inactive, KCNK3 block inactive, KCNK9 block inactive, hERG protect -10.2, Kir21 block 0.21 and KCNQ1 block inactive.
Screening S=C(NCc1ccc(Cl)cc1)Nc1ccncc1 returned KCNQ1 pot inactive, KCNK3 block inactive, KCNK9 block inactive, hERG protect -21.1, Kir21 block -0.73, KCNQ1 block 11*, KCNQ1 inh valid 144.5*, CHO Tl flux 0.441, KCNQ1 APC inh active, KCNQ2 spec 98.3%* and KCNQ1-KCNE1 inh 136.0%*.
Cc1onc(-c2ccccc2Cl)c1C(=O)N1CCCCC1C (stereo unspecified) was read as KCNQ1 pot inactive, KCNK3 block inactive, KCNK9 block inactive, hERG protect -4.0, Kir21 block -1.16 and KCNQ1 block inactive.
`CCC(C)c1ccc(NC(=S)NCc2ccccc2OC)cc1` (stereo unspecified) gave KCNQ1 pot inactive, KCNK3 block inactive, KCNK9 block inactive, hERG protect -23.0, Kir21 block 2.36, KCNQ1 block 9*, KCNQ1 inh valid 61.5*, CHO Tl flux 0.523, KCNQ2 spec 69.3%* and KCNQ1-KCNE1 inh 65.5%*.
Screening COc1ccc(CCC(=O)NC(C)C2CCCO2)cc1 (stereo unspecified) returned KCNQ1 pot inactive, KCNK3 block inactive, KCNK9 block inactive, hERG protect -7.0, Kir21 block 2.35 and KCNQ1 block inactive.
For O=S(=O)(c1cccc(C(F)(F)F)c1)N1CCN(CC(O)COCc2ccccc2)CC1 (stereo unspecified) the results were KCNK3 block inactive.
Screening O=C(Nc1ccccc1N1CCOCC1)c1ccccc1NS(=O)(=O)c1ccc(F)c(F)c1 returned KCNQ1 pot inactive, KCNK3 block inactive, KCNK9 block inactive, hERG protect -7.9, Kir21 block -1.08, KCNQ1 block 7*, KCNQ1 inh valid 59.0*, CHO Tl flux 0.446, KCNQ2 spec 74.3%* and KCNQ1-KCNE1 inh inactive.
Screening COc1ccc(OCC(=O)Nc2nccs2)cc1 returned KCNQ1 pot inactive, KCNK3 block inactive, KCNK9 block inactive, hERG protect -16.6, Kir21 block 0.12, KCNQ1 block 7*, KCNQ1 inh valid 0.0, CHO Tl flux 0.489, KCNQ2 spec inactive and KCNQ1-KCNE1 inh inactive.
`COc1cccc(C(=O)NCc2ccc(N3CCN(C(=O)OC(C)(C)C)CC3)cc2)c1` gave KCNQ1 pot inactive, KCNK3 block inactive, KCNK9 block inactive, hERG protect -13.5, Kir21 block 0.82 and KCNQ1 block inactive.
`CCOC(=O)c1c(S(=O)(=O)Nc2ccccc2OCC)c(C)n(C)c1C` gave KCNQ1 pot inactive, KCNK3 block inactive, KCNK9 block inactive, hERG protect -6.2, Kir21 block 0.92 and KCNQ1 block inactive.
COc1cccc2c1O/C(=N\O)C(C(=O)Nc1cccc(Br)c1)C2 (stereo unspecified) was read as KCNQ1 pot inactive, KCNK3 block inactive, KCNK9 block inactive, hERG protect -7.2, Kir21 block 1.03 and KCNQ1 block inactive.
`CCOc1ccccc1N1CCN(S(=O)(=O)c2ccc3c4c(cccc24)C(=O)N3)CC1` gave KCNQ1 pot inactive, KCNK3 block inactive, KCNK9 block inactive, hERG protect -7.4, Kir21 block 0.21, KCNQ1 block 7*, KCNQ1 inh valid 69.0*, CHO Tl flux 0.495, KCNQ2 spec inactive and KCNQ1-KCNE1 inh 79.0%*.
CCOC(=O)N(C)c1ccc(C(O)(C(F)(F)F)C(F)(F)F)cc1 was read as KCNQ1 pot inactive, KCNK3 block inactive, KCNK9 block inactive, hERG protect -11.6, Kir21 block 0.42, KCNQ1 block 8*, KCNQ1 inh valid 73.5*, CHO Tl flux 0.435, KCNQ2 spec 79.0%* and KCNQ1-KCNE1 inh 79.5%*.
Cc1ccc(Nc2nc3nonc3[nH]c2=O)cc1Cl was read as KCNQ1 pot inactive, KCNK3 block inactive, KCNK9 block inactive, hERG protect -12.5, Kir21 block -0.01, KCNQ1 block 9*, KCNQ1 inh valid 29.0*, CHO Tl flux 0.492, KCNQ2 spec inactive and KCNQ1-KCNE1 inh inactive.
`COC(=O)c1cc(S(=O)(=O)NCC2CCN(CCc3ccc(OC)cc3)CC2)c[nH]1` gave KCNQ1 pot inactive, KCNK3 block inactive, KCNK9 block inactive, hERG protect -6.4, Kir21 block 0.13 and KCNQ1 block inactive.
Screening C=CCN(c1ccccc1OC)S(=O)(=O)c1cccc(C(=O)NCc2cccs2)c1 returned KCNK3 block inactive.
For CC(NC(=O)NC12CC3CC(CC(C3)C1)C2)c1ccc2c(c1)OCO2 (stereo unspecified) the results were KCNQ1 pot inactive, KCNK3 block inactive, KCNK9 block inactive, hERG protect -17.4, Kir21 block -1.1 and KCNQ1 block inactive.
`Cc1ccc(N=Nc2c(N)[nH]n3c(=O)cc(-c4ccccc4)nc23)cc1` gave KCNQ1 pot inactive, KCNK3 block inactive, KCNK9 block inactive, hERG protect -11.1, Kir21 block 1.02, KCNQ1 block 9*, KCNQ1 inh valid 46.0*, CHO Tl flux 0.485, KCNQ2 spec inactive and KCNQ1-KCNE1 inh 87.0%*.
COc1cc(OC)cc(C(=O)NCC(=O)NCC(c2ccco2)N2CCCCC2)c1 (stereo unspecified) was read as KCNK3 block inactive.

Screening data (PubChem BioAssay)
